“And” between values parts separate entries of the source, which are not always exact repeats. Equal entries are not always repeated. Some results are limits rather than exact numbers.

The values that follow come from article PMC4456214 (Molecular cancer therapeutics, 2015).

The target of series [1] is Hsp70-Bag3 interaction (Homo sapiens, UniProt P0DMV8). In words: Co-immunoprecipitation of Hsp70 from HeLa cells, blotted for Bag3. In kind it is cell-based. Particulars: 50 μM. A digest of the protocol: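 HeLa extracts in M-PER lysis buffer at 5 mg total protein per mL. 500 μL samples took rabbit polyclonal anti-Hsp70 or goat IgG control, plus 1% DMSO or test compound at 50 μM final (5 mM stock). Rotated overnight at 4 °C, then 4 h on protein A/G Sepharose. Washed in PBS pH 7.4, eluted in SDS dye, run on 4–15% Tris-Tricine gel, immunoblotted for Hsp70 and Bag3 with chemiluminescence detection. Triplicate, quantification averaged.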
Hsp70-Bag3 interaction, sequence (P0DMV8 2-641 limits assumed): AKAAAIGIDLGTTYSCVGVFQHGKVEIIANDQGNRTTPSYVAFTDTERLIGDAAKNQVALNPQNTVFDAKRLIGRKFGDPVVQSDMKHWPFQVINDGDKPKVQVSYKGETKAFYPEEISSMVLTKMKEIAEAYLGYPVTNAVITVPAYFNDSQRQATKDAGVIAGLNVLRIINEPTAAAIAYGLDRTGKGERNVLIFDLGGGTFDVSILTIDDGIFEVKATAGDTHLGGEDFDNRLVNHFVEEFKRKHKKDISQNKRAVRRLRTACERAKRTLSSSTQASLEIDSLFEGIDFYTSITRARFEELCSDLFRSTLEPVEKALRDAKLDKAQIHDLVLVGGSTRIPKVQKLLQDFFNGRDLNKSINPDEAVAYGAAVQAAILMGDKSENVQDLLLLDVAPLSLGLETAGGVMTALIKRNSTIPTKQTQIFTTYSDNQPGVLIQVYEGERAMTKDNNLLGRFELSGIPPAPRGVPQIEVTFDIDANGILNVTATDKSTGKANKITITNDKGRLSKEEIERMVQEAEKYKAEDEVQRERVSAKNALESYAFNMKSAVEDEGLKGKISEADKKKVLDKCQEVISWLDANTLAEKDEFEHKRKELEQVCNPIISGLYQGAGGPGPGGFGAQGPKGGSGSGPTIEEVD

The subject of series [2] is mouse embryonic fibroblasts (MEFs). In words: MTT cell proliferation assay in normal fibroblasts. In kind it is cell-based. Particulars: read-out: EC50, MEFs, 72 hours. A digest of the protocol: (§1)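 Cells were plated at 2000 per well (MEFs) or 5000 per well (HeLa, MCF7) and left to attach overnight. Test compound at various concentrations was added, final DMSO 1%, for 72 h at 5% CO2. After 3 PBS washes, fresh medium with MTT reagent was added for 4 h at 37 °C in the dark, then detergent buffer. Absorbance was read at 570 nm. At least two independent experiments, each in triplicate.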
Background: Tetrazolium dyes change colour on reduction, which living cells bring about.

Series [3] relates to MCF7. The series can be described thus: MTT cell proliferation assay, MCF7. In kind it is cell-based. Particulars: 72 hours. A digest of the protocol: as §1
The test system of series [4] is HeLa. In words: MTT cell proliferation assay, HeLa. Particulars: 72 hours. The series is classed as cell-based. A digest of the protocol: as §1
For series [5], the system named is OPM1. In words: Luciferase viability assay, multiple myeloma line OPM1. The series is classed as cell-based, Human. Particulars: 72 hours. A digest of the protocol:
(§2)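 Myeloma cells stably transduced with firefly luciferase were exposed to test compound at 11 concentrations between 30 nM and 30 uM for 72 h. Luciferin substrate was then added and bioluminescence read. Signal was normalised to mock-treated wells (100%) and no-cell wells (0%). IC50 came from fitted dose-response curves.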

Series [6] concerns OPM2. In words: Luciferase viability assay, multiple myeloma line OPM2. The series is classed as cell-based, Human. Particulars: 72 hours. A digest of the protocol: as §2
Series [7] deals with FoxM1, HuR, p21, p27 in MCF7 breast cancer cells. The series can be described thus: Western blot of cancer signaling proteins in MCF7 cells. The series is classed as cell-based. (A western blot detects proteins with antibodies after separation by electrophoresis.)
A short description of series [8]: Pharmacokinetics in mice. The series is classed as in vivo, NSG mice. A digest of the protocol:
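NSG mice (three per group) received test compound at 0.3, 1 or 3 mg/kg intraperitoneally in 1:1 DMSO:PBS, dosed twice weekly for 2 weeks. After the final dose, tail-vein blood was taken at 1, 3, 8 and 24 h. Plasma levels were measured by LC-MS, and pharmacokinetic parameters including terminal half-life were calculated.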

Series [9] in a line: Animal toxicity study. In kind it is in vivo, NSG mice.
The subject of series [10] is MCF7 xenografts. In words: MCF7 xenograft model. In kind it is in vivo, nude mice. A digest of the protocol: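 One million MCF7 cells in Matrigel went subcutaneously on both flanks of 6-week-old NCR nude mice. After tumours reached 100 mm3, test compound at 3 mg/kg or 1:1 PBS:DMSO vehicle was given intraperitoneally on days 0, 2 and 4 (n=5 mice, 10 tumours). Caliper measurements every other day, mean volume with SEM. Treated tumours from three animals were Western blotted for signalling proteins.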

Series [11] relates to HeLa xenograft. The series can be described thus: HeLa xenograft model. In kind it is in vivo. Particulars: 3 mg/kg, nude mice. A digest of the protocol:
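One million HeLa cells in Matrigel were injected subcutaneously on both flanks of 6-week-old NCR nude mice. Once tumours were established, test compound at 3 mg/kg or 1:1 PBS:DMSO vehicle was given intraperitoneally on days 2, 4 and 6 (n=5 mice, 10 tumours per group). Tumours were measured by caliper every other day and mean volumes plotted with SEM.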

For series [12], the target named is Bag3 (Homo sapiens) (UniProt O95817). Particulars: cited from earlier work.
Bag3 (Homo sapiens), sequence (O95817 2-575): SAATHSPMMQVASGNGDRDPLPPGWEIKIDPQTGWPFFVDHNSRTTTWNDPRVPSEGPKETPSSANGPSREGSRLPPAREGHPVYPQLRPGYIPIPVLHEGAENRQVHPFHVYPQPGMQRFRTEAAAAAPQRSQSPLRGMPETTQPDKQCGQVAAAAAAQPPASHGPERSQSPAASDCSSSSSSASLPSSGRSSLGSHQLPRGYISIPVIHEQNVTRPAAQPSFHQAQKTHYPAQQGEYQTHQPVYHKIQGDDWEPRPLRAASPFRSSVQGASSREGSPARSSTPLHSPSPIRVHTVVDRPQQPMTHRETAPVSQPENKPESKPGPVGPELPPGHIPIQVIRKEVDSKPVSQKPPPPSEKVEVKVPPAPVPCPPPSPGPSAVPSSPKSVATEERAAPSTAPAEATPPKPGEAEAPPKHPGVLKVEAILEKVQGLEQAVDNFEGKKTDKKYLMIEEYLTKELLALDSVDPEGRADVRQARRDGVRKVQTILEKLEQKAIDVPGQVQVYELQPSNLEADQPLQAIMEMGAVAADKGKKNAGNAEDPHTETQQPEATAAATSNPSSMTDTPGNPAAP
[13] abbreviates: MCF7 xenograft tumors, Western blot.

Hsp70, sequence (P0DMV8 2-641): as the sequence (P0DMV8 2-641 limits assumed) above

In the case of `CCn1c(=O)/c(=C2\Sc3cc(Cl)ccc3N2C)s/c1=C\c1scc[n+]1Cc1ccccc1.[Cl-]` [JG-98], the “reduction of Hsp70-Bag3 interaction” value in series [1] is ~ 60%. In addition, in [2], the EC50 was 4.5 µM and ~4.5 µM. Moreover, the “activity against MCF7” value in [3] is listed as “sub-micromolar activity”. In series [4], the “activity against HeLa” value is “sub-micromolar activity”. In series [5], the “sensitivity of OPM1” value is “relatively less sensitive”. Besides, in [6], the “sensitivity of OPM2” value is recorded as “relatively less sensitive”. Further, in series [7], the “levels of FoxM1 and HuR” value was “reduced”; the “levels of the cell cycle inhibitors p27 and p21” value is “increasing”. Further, in series [8] (3 mg/kg intraperitoneal, after 1 hour, NSG mice), the level in plasma is on record as ~ 70 nM. The terminal half-life result in series [8] (all three doses (0.3, 1, 3 mg/kg) intraperitoneal, NSG mice) is recorded as “approximately 20 hours”. In addition, the stability in animals result in series [8] (compared with YM-01) is “more stable than YM-01”. Also, the oral bioavailability entry in series [8] (mice) is on record as “not orally bioavailable”. The compound also gave a weight loss in [9] (0.3, 1, 3 mg/kg intraperitoneal twice a week for 2 weeks, NSG mice) of under 10%. In series [9] (after the final dose, markers of liver function), the “alanine aminotransferase and total bilirubin” value was “in the normal range”. The “blood urea nitrogen (BUN) and creatinine levels” value in [9] (all three dosages, after the final dose, renal function) is “normal”. In addition, the tolerability result in [9] (mouse, in vivo, ip) was “well tolerated”. Further, in series [10] (3 mg/kg intraperitoneal on days 0, 2 and 4, nude mice), the “tumor growth, MCF7 xenograft” value is “limited tumor growth until day 6”. In [10] (setting [13]), the “HuR and FoxM1 in tumor samples” value is “tended to be decreased”; the “p21 in tumor samples” value is recorded as “significantly elevated”. In addition, in [11], the “tumor growth, HeLa xenograft” value is reported as “suppressed tumor growth”.

As to Hsp70 (from UniProt P0DMV8), the Kd in series [12] was 30 nM.

On to YM-01 [reference compound], for which the “reduction of Hsp70-Bag3 interaction” value in [1] is on record as ~ 60%.

Broadly, the EC50 is the concentration at which the effect is half-maximal. One may read the Kd as a measure of binding affinity in units of concentration.
